Most compounds without a hit are left out; they make up all but 3.7% or so of the library.
NPY-Y2 antag: NPY-Y2 receptor antagonists, primary screen, cell-based; 0.99% of 140,000 active; inhibition, % at 2.7 µM; Neuropeptide Y receptor type 2 (Homo sapiens), P49146; NPY-Y2 expressing cells, antagonist mode; in the data active = inhibition above about 17%
Furin inhibitor: human furin inhibitors, primary screen, biochemical, fluorescence intensity. purified furin, fluorogenic substrate cleavage. P09958. inhibition, % at 20 µM or 30 µM. 0.061% of 220,000 active; in the data active = inhibition above about 25%
NPY1 pot ag: NPY-Y1 receptor potentiators or agonists, primary screen, cell-based | Neuropeptide Y receptor type 1 (Homo sapiens), P25929 | NPY-Y1 expressing cells, potentiator/agonist activation | activation, % at 3.6 µM | 0.37% of 220,000 active | AID 1304, 2008; in the data active = activation above about 33%, passing the limit was not always enough;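 note: cells stimulated with NPY at EC10 then isoproterenol at EC100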
NPY Y1 blocker: NPY-Y1 receptor antagonists, primary screen, cell-based | HEK293-CNG Y1 cells, membrane potential fluorescence; NPY at EC95, then isoproterenol | inhibition, % at 3.6 µM | 1% of 200,000 active | AID 1040, 2008;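 active = inhibition above the campaign mean inhibition of all tested compounds plus 3 SD, cut at about 20% in these data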
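Assay system: HEK293 cells with Y1 receptor plus CNG channel | Probe or stimulus: NPY (25 nM), isoproterenol (1 µM), Ro 20-1724 (25 µM) | Timing: Compound incubation 1 h at room temperature, readout 45 min post-stimulation | Measured by: Membrane-potential fluorescent dye readout | Benchmarks: High control isoproterenol alone, low control NPY with isoproterenol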
KCC2 mod: KCC2 cotransporter modulators, thallium flux, primary screen, cell-based, HEK293 KCC2, FluoZin-2 fluorescence, MLSMR | Solute carrier family 12 member 5 (Homo sapiens), Q9H2X9 | KCC2 cells, thallium flux FluoZin-2 fluorescence | B-score of Tl+ flux slope (higher = more flux/activation; lower = inhibition) at 10 µM | 2.2% of 190,000 active | AID 1456, 2008;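 active = thallium flux slope and its plate-corrected score both differing from the plate sample mean at a set confidence after two filtering rounds, in either direction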;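 note: slope of fluorescence scaled to starting intensity during 10 to 20 s after thallium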
Target sequence (Q9H2X9 whole entry, looked up): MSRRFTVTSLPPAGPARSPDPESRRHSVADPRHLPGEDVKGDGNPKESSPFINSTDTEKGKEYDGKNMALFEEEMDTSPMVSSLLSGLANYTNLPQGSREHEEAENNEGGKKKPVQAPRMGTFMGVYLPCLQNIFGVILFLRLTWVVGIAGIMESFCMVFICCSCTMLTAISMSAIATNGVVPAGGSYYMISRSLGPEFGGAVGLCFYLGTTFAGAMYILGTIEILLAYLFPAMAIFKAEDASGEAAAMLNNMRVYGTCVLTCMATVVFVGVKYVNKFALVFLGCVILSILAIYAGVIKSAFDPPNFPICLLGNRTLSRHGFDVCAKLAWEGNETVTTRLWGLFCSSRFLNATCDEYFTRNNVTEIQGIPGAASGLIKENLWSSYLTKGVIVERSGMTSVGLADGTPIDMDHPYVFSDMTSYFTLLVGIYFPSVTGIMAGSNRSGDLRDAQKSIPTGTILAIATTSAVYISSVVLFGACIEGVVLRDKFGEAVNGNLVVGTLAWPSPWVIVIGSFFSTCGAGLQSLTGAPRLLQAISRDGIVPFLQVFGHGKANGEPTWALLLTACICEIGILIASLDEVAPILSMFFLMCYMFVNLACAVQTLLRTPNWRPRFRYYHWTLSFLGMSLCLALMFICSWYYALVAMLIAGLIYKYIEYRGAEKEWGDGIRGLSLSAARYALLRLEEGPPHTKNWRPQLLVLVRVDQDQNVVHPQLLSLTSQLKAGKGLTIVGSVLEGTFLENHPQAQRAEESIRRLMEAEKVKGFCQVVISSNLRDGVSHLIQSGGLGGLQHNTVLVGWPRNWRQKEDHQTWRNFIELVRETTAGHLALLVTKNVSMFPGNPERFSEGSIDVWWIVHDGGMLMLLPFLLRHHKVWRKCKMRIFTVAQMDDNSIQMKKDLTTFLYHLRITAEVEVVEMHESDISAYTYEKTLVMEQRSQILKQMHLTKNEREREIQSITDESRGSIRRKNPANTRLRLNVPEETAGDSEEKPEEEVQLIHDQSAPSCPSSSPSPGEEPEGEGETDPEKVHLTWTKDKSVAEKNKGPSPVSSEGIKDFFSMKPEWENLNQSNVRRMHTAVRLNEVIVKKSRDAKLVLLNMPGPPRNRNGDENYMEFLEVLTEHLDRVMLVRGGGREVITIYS
NPY-Y2 PAM-ag: NPY-Y2 potentiators or agonists, primary screen, cell-based. Neuropeptide Y receptor type 2 (Homo sapiens), P49146. cells expressing NPY-Y2, potentiator/agonist read-out. activation, % at 3.6 µM. 0.45% of 220,000 active. AID 1359, 2008; in the data active = activation above about 27%;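 note: cells stimulated with NPY near EC25 plus isoproterenol at EC100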
Of the large screens only hits and unclear results are named; the others gave an inactive call.

Oc1[nH]c2ccccc2c1N=NC(=S)NCC1CCCO1 (configuration not stated)	KCC2 mod 4.17
O=C1NC(=S)S/C1=C/c1ccc(N2CCOCC2)o1	KCC2 mod -7.7
CCN(CC(=O)Nc1cccc(OC)c1)CC(=O)Nc1ccc(C)cc1Cl	none (no result: NPY-Y2 antag)
O=c1c2cc(N3CCOCC3)ccc2[nH]c(=S)n1Cc1cccc(Cl)c1	none (no result: KCC2 mod)
Cc1ccc(-n2c(-c3ccccc3)c[n+]3c2CCC3)cc1	none (no result: NPY-Y2 antag)
C=CCN(CC=C)C(=O)C(=O)c1ccn(-c2c(C)csc2C(=O)OC)c1	none (no result: NPY-Y2 antag, KCC2 mod)
CC(NC(=O)CN1C(=O)NC(Cc2ccccc2)(Cc2ccccc2)C1=O)C12CC3CC(CC(C3)C1)C2 (configuration not stated)	NPY-Y2 antag 161, NPY Y1 blocker 130
CCOc1cc(Br)ccc1S(=O)(=O)N1CCC(C(N)=O)CC1	none
CSc1ccccc1NC(=O)NCCCl	none (no result: NPY-Y2 antag)
CC(C)N(C(=O)CSc1ncnc2sc(-c3ccccc3)cc12)C(C)C	KCC2 mod 7.1
CN(C)c1cc(Cl)c2nonc2c1N	none (no result: NPY-Y2 antag, NPY Y1 blocker)
N#CC1(c2nc3ccccc3[nH]2)CC1c1ccc2c(c1)OCO2 (configuration not stated)	none
c1nc(N2CCN(Cc3ccc4c(c3)OCO4)CC2)c2[nH]cnc2n1	NPY1 pot ag 57, NPY-Y2 PAM-ag 101
COc1cccc(N2C(=O)/C(=C\c3cccs3)NC2=S)c1	NPY1 pot ag 47.7, NPY-Y2 PAM-ag 69.1 (no result: NPY-Y2 antag)
CSc1nsc2nc(=O)c(/C=C3\C=Nc4ccccc43)c(N)n12	KCC2 mod -3.13 (no result: NPY-Y2 antag)
CC1CCCN(c2nc(-c3cccnc3)nc3scc(-c4ccccc4)c23)C1 (configuration not stated)	none
CC(=O)Nc1cc2nn(-c3ccccc3)nc2cc1Cl	none
COCCNC(=O)C(=O)NCC1OCCCN1S(=O)(=O)c1cccs1 (configuration not stated)	none
COC(=O)C1=C(C)NC(C)=C(C(=O)OC)C1c1ccccc1[N+](=O)[O-]	KCC2 mod 17
O=C(NCCCN1CCOCC1)/C(=C/c1cccnc1)NC(=O)c1ccccc1	none (no result: NPY-Y2 antag)
O=C(CSc1nc2ccccc2n1CCc1ccccc1)N1CCOCC1	none
Cc1ccc(S(=O)(=O)NCCNc2ccc([N+](=O)[O-])cc2C(F)(F)F)cc1	NPY-Y2 PAM-ag 34.5
Cc1ccc(C(=O)COC(=O)c2cc(=O)[nH]c3ccccc23)cc1C	none (no result: NPY-Y2 antag)
O=C(OC1C2CCC1C1CN(CCc3ccccc3)CC12)c1ccccc1 (configuration not stated)	NPY-Y2 antag 42, NPY Y1 blocker 44
N=c1n(CCN2CCCCC2)c2ccccc2n1CC(O)c1ccco1 (configuration not stated)	none (no result: NPY-Y2 antag, NPY Y1 blocker)
O=C(OCc1nc2ccccc2s1)c1cccc(S(=O)(=O)N2CCOCC2)c1	KCC2 mod -5.1
CCc1nc2ccc(C)cc2c(C(=O)NC2CCCCC2C)c1C (configuration not stated)	NPY-Y2 antag 30, NPY Y1 blocker 64
COc1cc(C=C(c2nc3ccccc3s2)c2nc3ccccc3s2)cc(OC)c1O	none
O=S1(=O)Nc2c(ccc3cccnc23)-c2ccccc21	KCC2 mod 4.1
CCCN1C(=O)/C(=C/c2ccc(C)s2)NC1=S	KCC2 mod 39.8
CCNC(=S)N/N=C/c1cc(C)n(-c2ccc(Cl)cc2)c1C	none (no result: NPY-Y2 antag)
COc1ccccc1CNC(=O)C(=O)NCC(c1ccco1)N1CCOCC1 (configuration not stated)	none (no result: NPY-Y2 antag)
Oc1[nH]c2c(Cl)cc(Cl)cc2c1N=NC(=S)NCC1CCCO1 (configuration not stated)	KCC2 mod 55.5
Cc1csc(NC(=O)c2nn(C)c(C)c2[N+](=O)[O-])n1	none
Cc1ccccc1-n1nc(CSc2nc3ccccc3[nH]2)c(-c2ccccc2)c1N	none
COc1ccc(OC)c2sc(N(CCN(C)C)C(=O)c3cc(Cl)sc3Cl)nc12	NPY1 pot ag 90, NPY-Y2 PAM-ag 79 (no result: NPY-Y2 antag)
CC1=C(C(=O)OC2CCCC2)C(c2ccc(C)o2)C2=C(CC(c3cccs3)CC2=O)N1 (configuration not stated)	none
Cc1cc(=O)c2cc3nc(-c4cccnc4)oc3c(Br)c2o1	none (no result: NPY-Y2 antag, NPY Y1 blocker)
CC(C)CNC(=S)NC(=O)c1ccc([N+](=O)[O-])cc1	KCC2 mod 20
Cc1ccccc1C(=NCCCN(C)C)c1ccccc1C	none
O=C(Nc1cc(Cl)cc(Cl)c1)c1ccc(Cn2c(=O)[nH]c3ccsc3c2=O)cc1	NPY1 pot ag 46.4
CC(C)CN(CC(C)C)CC(O)COc1ccccc1Br (configuration not stated)	none
CCCCNC(=S)NC(=O)c1ccc([N+](=O)[O-])cc1	KCC2 mod 21
Cc1ccc2nc(NC(=O)CN(C)S(=O)(=O)c3ccc(Br)s3)sc2c1	none (no result: KCC2 mod)
CC(=O)Nc1cc(N=Cc2ccc(O)cc2O)c(Cl)cc1Cl	none
CC1(C)CC(=O)C(/C=N/c2ccccn2)=C(O)C1	Furin inhibitor 50.8
N#CCc1ccc(NC(=O)Nc2cccc(Cl)c2)cc1	NPY1 pot ag 37
COc1nc(NCCO)nc(Nc2ccccc2F)n1	none (no result: NPY-Y2 antag)
CCC(C)(C(=O)NC1CCCCC1)N(C(=O)Cc1cccs1)c1ccccc1 (configuration not stated)	NPY-Y2 antag 17, NPY Y1 blocker 34
CCCCC(=O)Nc1ccc(NC(=O)C2CC2)nc1	none
Cc1ccc(NC(=O)C2=C(c3ccccc3)S(=O)(=O)CCS2(=O)=O)cc1	NPY1 pot ag 56.1, NPY-Y2 PAM-ag 55.2 (no result: NPY-Y2 antag)
N#CC(C#N)=c1ccc2c(c1)NC1(CCCCC1)N=2	NPY1 pot ag 40.9, NPY-Y2 PAM-ag 43.5
O=C(NC(=S)NCc1ccncc1)c1ccccc1	none (no result: NPY-Y2 antag)
CCOC(=O)c1cccc(-n2c(-c3ccc(OC)cc3)nc3nc4ccccc4nc32)c1	none
O=C(Nc1ccc(F)cc1)c1nn(-c2ccccc2)c(=O)cc1Cl	NPY1 pot ag 63, NPY-Y2 PAM-ag 53 (no result: NPY-Y2 antag)
CN(C(=O)c1ccccc1OC1CCN(S(C)(=O)=O)CC1)C1CCOC1 (configuration not stated)	none (no result: NPY-Y2 antag)
O=C(CNCc1cccc2ccccc12)Nc1ccccc1[N+](=O)[O-]	none (no result: NPY-Y2 antag)
CC1(C)Cc2c(sc3[nH]c(=S)n(Cc4ccccc4)c(=O)c23)CO1	KCC2 mod 80.6
O=C(Nc1ccc(Oc2cccc(C(F)(F)F)c2)nc1)c1cccs1	none (no result: NPY-Y2 antag, NPY Y1 blocker)
CCOC(=O)c1c(CSCc2ccccc2)oc2ccc(O)c(CN(C)C)c12	none (no result: NPY-Y2 antag, NPY Y1 blocker)
COc1ccc(-c2noc(C(=O)NCc3ccccc3Cl)n2)cc1OC	NPY Y1 blocker 25 (no result: NPY-Y2 antag)
CCCN(CCC)C(=S)NC(=O)c1ccc(Cl)cc1Cl	KCC2 mod 42
C=CCn1c(SCc2c(C)noc2C)nc2ccccc2c1=O	NPY-Y2 antag 29, NPY Y1 blocker 64
COc1cccc(NC(=O)c2ccccc2-c2nc(-c3ccc(Cl)cc3)no2)c1	none (no result: KCC2 mod)

Screens as filed in PubChem BioAssay.
